In ChEMBL document CHEMBL1641402, “Use of experimental design for the optimization of the production of new secondary metabolites by two Penicillium species” (J Nat Prod, 2010):
Active and inactive are the calls of the source. The calls are words filed in the database; no cut-off is given here.

Tests used:
Candida albicans [1] = test: Antimicrobial activity against Candida albicans at 8 ug/disk; assay type: functional; conditions: read-out: IZ
[2] = test system: Mycobacterium tuberculosis; test: Antimycobacterial activity against Mycobacterium tuberculosis H37Rv; assay type: functional, organism-based
HTB-129 = test: (§1) Cytotoxicity against human HTB-129 cells after 72 hrs by MTT assay; assay type: functional, cell-based
Method in brief: (§2)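 HTB-129 breast carcinoma cells kept in Leibovitz's L-15 with 2 mM L-glutamine, insulin 0.01 mg/mL, 10% FBS, penicillin/streptomycin, 37 °C in air. Seeded at 1 × 10^5 cells/mL, 24 h before dosing. Compounds in DMSO, serially diluted in medium from 200 to 1.76 µg/mL. Exposure 72 h, then MTT 3 h, DMSO solubilization, read at 570 nm. Viability as percent of untreated controls; IC50 fitted.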

Pseudomonas aeruginosa = test: Antimicrobial activity against Pseudomonas aeruginosa after 24 hrs by broth micro dilution method; assay type: functional
Method in brief: (§3)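 Broth microdilution per NCCLS guidelines: 2-fold serial dilutions in RPMI-1640 buffered to pH 7.5 with 0.165 M MOPS, final 0.5–128 µg/mL. Inocula from 24 h tryptic soy agar cultures at 37 °C, final 10^3/10^4 cells per mL. Kanamycin and polymyxin B as controls. Incubated 24 h at 37 °C, OD 600 nm; MIC is lowest concentration giving complete (90%) growth inhibition.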

Escherichia coli = test: Antimicrobial activity against Escherichia coli after 24 hrs by broth micro dilution method; assay type: functional; method in brief: as §3
Staphylococcus aureus = test: Antimicrobial activity against Staphylococcus aureus after 24 hrs by broth micro dilution method; assay type: functional; method in brief: as §3
[3] = as §1; assay type: functional, cell-based; conditions: HTB-129, 72 h; method in brief: as §2
Candida albicans [4] = test: Antimicrobial activity against Candida albicans at 40 ug/disk; assay type: functional, organism-based

With C[C@@H]1[C@H](O)[C@@H](C)/C=C/C=C/C=C/C=C/C=C/C=C/C=C/[C@H](O[C@@H]2O[C@H](C)[C@@H](O)[C@H](N)[C@@H]2O)C[C@@H]2O[C@](O)(C[C@@H](O)C[C@@H](O)[C@H](O)CC[C@@H](O)C[C@@H](O)CC(=O)O[C@H]1C)C[C@H](O)[C@H]2C(=O)O [AMPHOTERICIN B] the zone of inhibition at 8 µg/disc (Candida albicans [1]) was 20 mm.

For COc1ccc2c3c1C(=O)CC(C)(C)N3C(=O)[C@@]21C[C@@]2([N+](=O)[O-])CN3CCC[C@@H]3C[C@H]2C1(C)C, the inhibition [2] was “inactive”, the inhibition (HTB-129) was “inactive” and the inhibition (Pseudomonas aeruginosa) was “inactive”. The inhibition (Escherichia coli) was “inactive” and the inhibition (Staphylococcus aureus) was “inactive”.

In the case of COc1ccc2c3c1C(=O)CC(C)(C)N3C(=O)[C@@]21C[C@]2([N+](=O)[O-])CN3CCC[C@@H]3C[C@H]2C1(C)C, the inhibition [2] is reported as “inactive”, the inhibition (HTB-129) is reported as “inactive” and the inhibition (Pseudomonas aeruginosa) is reported as “inactive”. For the same compound, the inhibition (Escherichia coli) was “inactive” and the inhibition (Staphylococcus aureus) was “inactive”.

For CC1(C)CC(=O)c2c(ccc3c2NC(=O)[C@]32C[C@@]3([N+](=O)[O-])CN4CCC[C@@H]4C[C@@H]3C2(C)C)O1.O=C(O)C(F)(F)F [CITRINALINE B], the IC50 [3] was 194 µM, the MIC (Pseudomonas aeruginosa) was > 32 µg/mL and the MIC (Escherichia coli) was > 32 µg/mL. For the same compound, the inhibition (Candida albicans [4]) was “inactive” and the MIC (Staphylococcus aureus) was > 32 µg/mL.

With C=CC(C)(C)[C@]12C=C(OC)C(=O)N3/C(=C/c4c[nH]cn4)C(=O)N[C@@]31N(OC)c1ccccc12 the inhibition [2] was “inactive”.

For CC1(C)CC(=O)c2c(ccc3c2NC(=O)[C@]32C[C@@]3([N+](=O)[O-])CN4CCC[C@H]4C[C@@H]3C2(C)C)O1.O=C(O)C(F)(F)F [CITRINALIN A], the IC50 [3] was 174 µM, the MIC (Pseudomonas aeruginosa) was > 32 µg/mL and the MIC (Escherichia coli) was > 32 µg/mL. The inhibition (Candida albicans [4]) was “inactive” and the MIC (Staphylococcus aureus) was > 32 µg/mL.
